Ecoli WT expand = growth inhibitors of wild-type E. coli, primary screen, strain BW25113, expanded library, OD600; 98,000 tested, 0.15% active; growth inhibition, % at 100 µM; OD600 absorbance;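 active means growth inhibition above about 50% at one test dose, limit read from the data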;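 further: growth measured after 20 h incubation at 37 °C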
CYP2C9 inh = blockers of cytochrome P450 2C9 activity – biochemical, luminescence, ADME assay, primary screen; P11712; CYP2C9 Supersomes, luciferin-H conversion; inhibition, % at 5 µM; 96,000 tested, 20% active;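 active means blocking of liver enzyme CYP2C9 beyond about 50% at 5 µM, limit read from the data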
Target sequence (P11712 whole entry, looked up): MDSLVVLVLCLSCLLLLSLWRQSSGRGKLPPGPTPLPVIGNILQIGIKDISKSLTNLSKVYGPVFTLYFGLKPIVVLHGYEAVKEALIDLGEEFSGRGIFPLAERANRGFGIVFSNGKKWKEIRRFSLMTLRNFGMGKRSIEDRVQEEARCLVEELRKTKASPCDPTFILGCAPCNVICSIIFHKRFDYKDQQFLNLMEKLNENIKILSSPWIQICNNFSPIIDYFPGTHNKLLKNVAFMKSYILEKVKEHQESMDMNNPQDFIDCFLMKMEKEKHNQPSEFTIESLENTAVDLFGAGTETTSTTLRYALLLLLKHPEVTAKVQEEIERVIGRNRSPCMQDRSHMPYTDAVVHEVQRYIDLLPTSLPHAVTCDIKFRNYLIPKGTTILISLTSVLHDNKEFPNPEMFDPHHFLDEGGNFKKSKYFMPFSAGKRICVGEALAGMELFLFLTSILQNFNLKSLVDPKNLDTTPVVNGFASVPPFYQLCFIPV
tolC growth inh = growth inhibitors of E. coli tolC mutant, primary screen, strain BW25113 ΔtolC::kan, 384-well; AID 573, 2007; OD615; 65,000 tested, 2.2% active; growth inhibition, % at 10 µM (by protocol);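 active means growth inhibition at or above a cutoff equal to the mean over every tested compound plus 3 SD, cut at about 60% in these data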;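 further: growth measured after 20 h incubation at 37 °C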
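Test system: E. coli BW25113 ΔtolC::kan bacteria | Medium: Kanamycin-containing LB broth (50 µg/mL) | Dosing: One dose of 10 µM final | Times: 20 h incubation with compound, 37 °C | Detection: Optical density read at 615 nm | Read-out basis: Percent growth inhibition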
CYP2C19 activ = human CYP2C19 activators, primary screen, biochemical, luminescence; Cytochrome P450 2C19 (Homo sapiens), P33261; recombinant CYP2C19, luciferin-H EGE luminescence; active compounds read high; 0 = fully inhibited enzyme, 1 = untreated enzyme; activation factor at 5 µM; 96,000 tested, under 10 active; AID 1025, 2008;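 active means activation factor of at least 2 at 5 µM in the primary screen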;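 further: 0 = wells with 2.5 mM tranylcypromine and 1 = vehicle-only wells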
CYP2C9 act = human CYP2C9 activators, primary screen, biochemical, luminescence; recombinant CYP2C9, luciferin-H conversion; active compounds read high; factor 1 = untreated enzyme, 0 = blocked; AID 1024, 2008; activation factor at 5 µM; 96,000 tested, 1.4% active;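 active means activation factor of 2 or more for CYP2C9 at a 5 µM dose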;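 further: 0 = sulfaphenazole-blocked wells and 1 = vehicle-only wells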
CYP2C19 inh = blockers of cytochrome P450 2C19 activity – biochemical, luminescence, ADME assay, primary screen. P33261. CYP2C19 Supersomes, luciferin-H EGE luminescence, 30 min. inhibition, % at 5 µM. 96,000 tested, 21% active. AID 778, 2007;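 active means CYP2C19 inhibition above a set limit at 5 µM in the primary screen, cut at about 50% in these data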;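 further: plate controls were negative control wells for no effect and 2.5 mM tranylcypromine positive control for full effect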
* = called active by the depositor; nt = not tested or not shown. Compounds with a hit are over-represented: about 29% of the library has one in this group of screens.

SMILES	Ecoli WT expand	CYP2C9 inh	tolC growth inh	CYP2C19 activ	CYP2C9 act	CYP2C19 inh
COC(=O)c1c(C(=O)OC)c2ccncn2c1Cl	-6	80*	-24	0.2	0.2	81*
COc1ccc(C)cc1N(CC(=O)Nc1cccc(N(C)S(C)(=O)=O)c1)S(C)(=O)=O	6	30	-3	0.8	0.7	20
CCc1ccc2[nH]c(=O)c(CN(CCCN3CCOCC3)C(=O)Nc3ccc(Cl)cc3)cc2c1	1	38	6	0.6	0.6	39
CN(C(=O)c1ccncc1)c1nnc(-c2cnccn2)s1	0	97*	-13	0.1	0	89*
CC1=C(C(=O)NCc2ccccc2)C(c2cccs2)n2ncnc2N1 (stereo not drawn)	2	4	-1	0.9	1	7
O=C(NC1CCCCC1)c1cccc(S(=O)(=O)N2CCOCC2)c1	-7	-2	-10	1.1	1	-11
C=CCNC(=O)CCCOc1ccc(C)cc1	6	60*	nt	0.3	0.4	73*
CNC(=S)NNC(=O)c1cccn(Cc2cccc(Cl)c2)c1=O	2	-1	nt	1	1	3
COc1ccc(CCNC(=O)C(=O)NCc2ccc(C)cc2)cc1OC	-1	-5	nt	0.9	1.1	12
O=c1c2ccccc2nc(SCc2cn3ccsc3n2)n1-c1ccc(F)cc1	32	97*	24	0.2	0	84*
COc1ccc(N(CC(=O)Nc2cccc(N(C)S(C)(=O)=O)c2)S(C)(=O)=O)cc1OC	-2	10	-13	1	0.9	3
Cc1[nH]n2c(=O)c3c(nc2c1-c1cccc2ccccc12)CCC3	4	46	nt	0.7	0.5	26
COc1ccc(C(=O)Nc2nnc(-c3ccco3)s2)cc1	-15	17	nt	0.5	0.8	54*
C=CCSc1nnc(C)n1-c1ccc(Cl)cc1	8	30	-6	0.5	0.7	52*
COc1ccc(-c2nn(-c3ccccc3)cc2/C=N/N2C(=O)CSC2=S)cc1	-3	30	nt	0.9	0.7	8
CCOC(=O)c1c(C)n(C)c2ccc(OCC(O)CN3C(=O)c4ccccc4S3(=O)=O)cc12 (stereo not drawn)	-18	73*	21	0.6	0.3	43
O=C(NCCCN1CCOCC1)c1ccc(-n2nc(C(F)(F)F)cc2-c2cccs2)cc1	3	65*	nt	0.6	0.3	42
CCN(CC)S(=O)(=O)c1ccc(NC(=O)CSc2cccc[n+]2[O-])cc1	10	32	nt	1.2	0.7	-15
O=C(Nc1ccc(SC(F)F)cc1)C1=COCCO1	5	-9	-6	1	1.1	4
COc1ccc(NC(=O)CN(C)S(=O)(=O)c2ccc3c(c2)OCCO3)c2ncccc12	-7	-88	27	0.8	1.9	21
CCCn1nnnc1SCC(=O)c1ccc2c(c1)OCCO2	3	37	11	0.4	0.6	65*
Cc1ccc(NC(=O)COn2nnc3ccc(S(=O)(=O)N(C)C)cc32)cc1F	-3	98*	nt	0.1	0	89*
Cc1ccc(-n2c(SCC(=O)NCC3CCCO3)nnc2-c2ccoc2C)cc1 (stereo not drawn)	0	24	-22	0.2	0.8	85*
CCOc1ccccc1CN1CCN(S(C)(=O)=O)CC1	1	-10	-5	0.7	1.1	32
CCNC(=O)COc1ccc(Br)cc1Cl	3	57*	8	0.3	0.4	73*
SMILES	Ecoli WT expand	CYP2C9 inh	tolC growth inh	CYP2C19 activ	CYP2C9 act	CYP2C19 inh
Cc1cc(Cl)ccc1Oc1cccc(C(=O)/C(C#N)=C/N(C)C)c1	0	23	nt	0.3	0.8	70*
CC(C)c1nc(SCC(=O)NCc2ccc3c(c2)OCO3)c2c(=O)n(C)c(=O)n(C)c2n1	nt	nt	-2	nt	nt	nt
O=C(CN(c1ccc(Cl)cc1)S(=O)(=O)c1ccccc1)N1CCN(c2ccccc2)CC1	-9	92*	nt	0	0.1	97*
CCOc1ccccc1C1C(C#N)=C(N)SC(N)=C1C#N	6	-7	5	0.5	1.1	52*
CN1CCN(CCCNC(=O)c2cn(C)c3ccc(S(=O)(=O)N(C)C)cc3c2=O)CC1	6	4	-11	1	1	1
COc1ccc2c(c1)c(CCN1C(=O)c3ccccc3C1=O)cn2C(=O)c1ccco1	-9	18	6	0.9	0.8	14
N/C(=N\c1nc2ccccc2o1)NC(=O)c1ccc(F)cc1	1	-36	nt	0.9	1.4	10

Bioassay records: PubChem BioAssay, several laboratories
